Laboratory results published in ChEMBL document CHEMBL1122773 (1984).
≈ marks a conversion by molar mass, not a printed value.

Key:
[1] = test system: Mus musculus; experiment: Bioactivity in blood, in Bacteroides fragilis infected mice following subcutaneous dose of 200 mg/kg after 15 mins of bleeding; format: functional
How it was run: (§1)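 On day 7 post-infection, groups of five mice were given a single 200 mg/kg subcutaneous dose and killed at set times. Blood was taken by cardiac puncture and abscesses were excised. Activity was measured by standard microbiological assay.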

[2] = test system: Mus musculus; experiment: Bioactivity in blood, in Bacteroides fragilis infected mice following subcutaneous dose of 200 mg/kg after 360 mins of bleeding; format: functional; how it was run: as §1
[3] = test system: Cutibacterium acnes; experiment: In vitro antibacterial activity against the anaerobic Propionibacterium acnes(Strain UC no.6575); format: functional
How it was run: (§2)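 Agar dilution with serial twofold drug dilutions in Schaedler broth mixed into molten Wilkens-Chalgren agar. Plates prereduced 3 h under 85% N2/10% H2/5% CO2. Strains grown 48 h on Schaedler agar, suspended to 0.5 McFarland, and 0.001 mL spotted by replicator. All steps done anaerobically. Incubation 48 h at 37 °C. MIC is the least drug inhibiting growth; a faint film or fewer than three colonies scored negative.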

[4] = test system: Staphylococcus aureus; experiment: In vitro antibacterial activity against the aerobic Staphylococcus aureus (Strain UC no.6689); format: functional
How it was run: (§3)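 Broth microdilution in brain/heart infusion broth with twofold drug dilutions. Inoculum was a standardized suspension giving 10⁵ viable cells/mL final. Plates were incubated 20 h at 37 °C. MIC (mcg/mL) = lowest concentration with no visible growth.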

[5] = test system: Mus musculus; experiment: Bioactivity in abscess, in Bacteroides fragilis infected mice following subcutaneous dose of 200 mg/kg after 45 mins of bleeding; format: functional; how it was run: as §1
[6] = test system: Mus musculus; experiment: Bioactivity in abscess, in Bacteroides fragilis infected mice following subcutaneous dose of 200 mg/kg after 30 mins of bleeding; format: functional; how it was run: as §1
[7] = test system: Staphylococcus aureus; experiment: In vitro antibacterial activity against the aerobic Staphylococcus aureus (Strain UC no.570); format: functional; how it was run: as §3
[8] = test system: Mus musculus; experiment: Bioactivity in blood, in Bacteroides fragilis infected mice following subcutaneous dose of 200 mg/kg after 120 mins of bleeding; format: functional; how it was run: as §1
[9] = test system: Staphylococcus aureus; experiment: In vitro antibacterial activity against the aerobic Staphylococcus aureus (Strain UC no.6675); format: functional; how it was run: as §3
[10] = test system: Clostridium cadaveris; experiment: In vitro antibacterial activity against the anaerobic Clostridium cadaveris (Strain UC no.6510); format: functional; how it was run: as §2
[11] = test system: Mus musculus; experiment: Bioactivity in blood, in Bacteroides fragilis infected mice following subcutaneous dose of 200 mg/kg after 90 mins of bleeding; format: functional; how it was run: as §1
[12] = test system: Staphylococcus aureus; experiment: In vitro antibacterial activity for minimum inhibition concentration (MIC) required to inhibit growth of Staphylococcus aureus; format: functional
How it was run: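 Broth microdilution in brain/heart infusion broth, inoculated with a standardized suspension to a final 10^5 viable cells/mL. Incubation 20 h at 37 °C. MIC read as the lowest concentration preventing visible growth.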

[13] = test system: Mus musculus; experiment: Bioactivity in blood, in Bacteroides fragilis infected mice following subcutaneous dose of 200 mg/kg after 60 mins of bleeding; format: functional; how it was run: as §1
[14] = test system: Staphylococcus aureus; experiment: In vitro antibacterial activity against the aerobic Staphylococcus aureus (Strain UC no.6695); format: functional; how it was run: as §3
[15] = test system: Escherichia coli; experiment: In vitro antibacterial activity against the aerobic Escherichia coli (Strain UC no.45); format: functional; how it was run: as §3
[16] = test system: Mus musculus; experiment: Bioactivity in abscess, in Bacteroides fragilis infected mice following subcutaneous dose of 200 mg/kg after 120 mins of bleeding; format: functional; how it was run: as §1
[17] = test system: Staphylococcus aureus; experiment: In vitro antibacterial activity against the aerobic Staphylococcus aureus (Strain UC no.746); format: functional; how it was run: as §3
[18] = test system: Mus musculus; experiment: Bioactivity in abscess, in Bacteroides fragilis infected mice following subcutaneous dose of 200 mg/kg after 150 mins of bleeding; format: functional; how it was run: as §1
[19] = test system: Klebsiella pneumoniae; experiment: In vitro antibacterial activity against the aerobic Klebsiella pneumoniae (Strain UC no.58); format: functional; how it was run: as §3
[20] = In vitro antibacterial activity against the aerobic […] (Strain UC no.153); format: functional; how it was run: as §3
[21] = test system: Mus musculus; experiment: Bioactivity in abscess, in Bacteroides fragilis infected mice following subcutaneous dose of 200 mg/kg after 15 mins of bleeding; format: functional; how it was run: as §1
[22] = test system: Staphylococcus aureus; experiment: In vitro antibacterial activity against the aerobic Staphylococcus aureus (Strain UC no.6692); format: functional; how it was run: as §3
[23] = test system: Peptoniphilus asaccharolyticus; experiment: In vitro antibacterial activity against the anaerobic Peptoccus aerogenes (Strain UC no.6319); format: functional; how it was run: as §2
[24] = In vitro antibacterial activity against the aerobic Salmonella schottmuelleri (Strain UC no.126); format: functional; how it was run: as §3
[25] = test system: Staphylococcus aureus; experiment: In vitro antibacterial activity against the aerobic Staphylococcus aureus (Strain UC no.6688); format: functional; how it was run: as §3
[26] = test system: Staphylococcus aureus; experiment: In vitro antibacterial activity against the aerobic Staphylococcus aureus (Strain UC no.571); format: functional; how it was run: as §3
[27] = test system: Mus musculus; experiment: Bioactivity in blood, in Bacteroides fragilis infected mice following subcutaneous dose of 200 mg/kg after 30 mins of bleeding; format: functional; how it was run: as §1
[28] = test system: Proteus vulgaris; experiment: In vitro antibacterial activity against the aerobic Proteus vulgaris (Strain UC no.93); format: functional; how it was run: as §3
[29] = In vitro antibacterial activity against the aerobic […] (Strain UC no.871); format: functional; how it was run: as §3
[30] = test system: Mus musculus; experiment: Bioactivity in abscess, in Bacteroides fragilis infected mice following subcutaneous dose of 200 mg/kg after 360 mins of bleeding; format: functional; how it was run: as §1
[31] = test system: Staphylococcus aureus; experiment: In vitro antibacterial activity against the aerobic Staphylococcus aureus (Strain UC no.76); format: functional; how it was run: as §3
[32] = test system: Mus musculus; experiment: Bioactivity in abscess, in Bacteroides fragilis infected mice following subcutaneous dose of 200 mg/kg after 90 mins of bleeding; format: functional; how it was run: as §1
[33] = test system: Mus musculus; experiment: Bioactivity in blood, in Bacteroides fragilis infected mice following subcutaneous dose of 200 mg/kg after 45 mins of bleeding; format: functional; how it was run: as §1
[34] = test system: Mus musculus; experiment: Bioactivity in abscess, in Bacteroides fragilis infected mice following subcutaneous dose of 200 mg/kg after 60 mins of bleeding; format: functional; how it was run: as §1
[35] = test system: Staphylococcus aureus; experiment: In vitro antibacterial activity against the aerobic Staphylococcus aureus (Strain UC no.6696); format: functional; how it was run: as §3
[36] = test system: Mus musculus; experiment: Bioactivity in blood, in Bacteroides fragilis infected mice following subcutaneous dose of 200 mg/kg after 150 mins of bleeding; format: functional; how it was run: as §1
[37] = test system: Streptococcus pyogenes; experiment: In vitro antibacterial activity against the aerobic Streptococcus pyogenes (Strain UC no.152)
[38] = test system: Staphylococcus aureus; experiment: In vitro antibacterial activity against the aerobic Staphylococcus aureus (Strain UC no.6686); format: functional; how it was run: as §3
[39] = test system: Staphylococcus aureus; experiment: In vitro antibacterial activity against the aerobic Staphylococcus aureus (Strain UC no.6691); format: functional; how it was run: as §3
[40] = test system: Pseudomonas aeruginosa; experiment: In vitro antibacterial activity against the aerobic Pseudomonas aeruginosa (Strain UC no.95); format: functional; how it was run: as §3
[41] = test system: Staphylococcus aureus; experiment: In vitro antibacterial activity against the aerobic Staphylococcus aureus (Strain UC no.6693); format: functional; how it was run: as §3
[42] = test system: Staphylococcus aureus; experiment: In vitro antibacterial activity against the aerobic Staphylococcus aureus (Strain UC no.6694); format: functional; how it was run: as §3
[43] = In vitro antibacterial activity against the aerobic […] I(Strain UC no.41); format: functional; how it was run: as §3
[44] = test system: Clostridium tetani; experiment: In vitro antibacterial activity against the anaerobic Clostridium tetani(Strain UC no.6521); format: functional
How it was run: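 Agar dilution under anaerobic conditions. Serial twofold drug dilutions in Schaedler broth were mixed with molten Wilkins-Chalgren agar. Plates were prereduced 3 h (85% N2, 10% H2, 5% CO2). Strains were grown 48 h on Schaedler agar, suspended to 0.5 McFarland, and 0.001 mL spotted by replicator. Incubation was anaerobic, 37 °C, 48 h.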

[45] = In vitro antibacterial activity against the aerobic […] III(Strain UC no.3213); format: functional; how it was run: as §3

For CC[C@@H]1CCN[C@H](C(=O)N[C@@H]([C@H]2O[C@H](SC)[C@H](O)[C@@H](O)[C@H]2O)[C@H](C)Cl)C1 [PIRLIMYCIN], the B [1] was 39 ug (g of abscess)-1, the B [2] was 4 ug (g of abscess)-1 and the MIC [3] was 0.06 µg/mL (≈ 0.146 µM). For the same molecule, the MIC [4] was 0.78 µg/mL (≈ 1.9 µM), the A [5] was 32 ug (g of abscess)-1 and the A [6] was 48 ug (g of abscess)-1. For the same molecule, the MIC [7] was 0.39 µg/mL (≈ 0.949 µM), the B [8] was 10 ug (g of abscess)-1 and the MIC [9] was 0.39 µg/mL (≈ 0.949 µM). For the same molecule, the MIC [10] was 0.06 µg/mL (≈ 0.146 µM), the B [11] was 14 ug (g of abscess)-1 and the MIC [12] was 0.1 µg/mL (≈ 0.243 µM). The B [13] was 20 ug (g of abscess)-1, the MIC [14] was 0.39 µg/mL (≈ 0.949 µM) and the MIC [15] was greater than 25 µg/mL. For the same molecule, the A [16] was 22 ug (g of abscess)-1, the MIC [17] was 0.05 µg/mL (≈ 0.122 µM) and the A [18] was 19 ug (g of abscess)-1. For the same molecule, the MIC [19] was greater than 25 µg/mL, the MIC [20] was 0.05 µg/mL (≈ 0.122 µM) and the A [21] was 58 ug (g of abscess)-1. For the same molecule, the MIC [22] was greater than 25 µg/mL, the MIC [23] was 0.06 µg/mL (≈ 0.146 µM) and the MIC [24] was greater than 25 µg/mL. The MIC [25] was greater than 25 µg/mL, the MIC [26] was 0.78 µg/mL (≈ 1.9 µM) and the B [27] was 43 ug (g of abscess)-1. The MIC [28] was greater than 25 µg/mL, the MIC [29] was less than 0.012 µg/mL and the A [30] was 15 ug (g of abscess)-1. The MIC [31] was 0.1 µg/mL (≈ 0.243 µM), the A [32] was 31 ug (g of abscess)-1 and the B [33] was 25 ug (g of abscess)-1. For the same molecule, the A [34] was 31 ug (g of abscess)-1, the MIC [35] was 0.39 µg/mL (≈ 0.949 µM) and the B [36] was 8 ug (g of abscess)-1. For the same molecule, the MIC [37] was less than 0.012 µg/mL, the MIC [38] was 0.2 µg/mL (≈ 0.487 µM) and the MIC [39] was 0.2 µg/mL (≈ 0.487 µM). It also gave an MIC [40] greater than 25 µg/mL, an MIC [41] of 0.78 µg/mL (≈ 1.9 µM) and an MIC [42] greater than 25 µg/mL. The MIC [43] was less than 0.012 µg/mL, the MIC [44] was less than 0.03 µg/mL and the MIC [45] was less than 0.012 µg/mL.
